Assay [1] has as its target T1, Solute carrier family 2, facilitated glucose transporter member 5 (Homo sapiens) (UniProt P22732).
T1 sequence (whole entry): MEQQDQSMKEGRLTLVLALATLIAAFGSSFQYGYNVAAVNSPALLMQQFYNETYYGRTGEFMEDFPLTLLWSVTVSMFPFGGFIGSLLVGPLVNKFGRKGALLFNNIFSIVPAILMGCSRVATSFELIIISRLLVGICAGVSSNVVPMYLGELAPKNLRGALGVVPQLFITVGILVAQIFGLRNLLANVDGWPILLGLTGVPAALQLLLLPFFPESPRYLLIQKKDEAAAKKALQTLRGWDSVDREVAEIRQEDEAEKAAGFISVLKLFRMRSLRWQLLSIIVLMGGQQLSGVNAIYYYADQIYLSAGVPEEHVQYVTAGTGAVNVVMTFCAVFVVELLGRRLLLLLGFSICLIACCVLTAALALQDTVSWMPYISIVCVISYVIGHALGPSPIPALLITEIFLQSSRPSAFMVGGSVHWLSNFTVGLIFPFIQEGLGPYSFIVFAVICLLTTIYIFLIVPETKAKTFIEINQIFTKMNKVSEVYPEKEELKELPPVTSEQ
The assay can be described thus: Inhibition of transport activity of human GLUT5 expressed in hexose transporter deficient VW4000 yeast cells assessed as reduction in transporter-mediated [14C]-fructose uptake into cells at 100 uM measured after 10 mins by scintillation counting method. Format: cell-based. In outline:
(§1)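 The hxt0 yeast strain expressing one human GLUT was grown at 30 °C and resuspended in PBS pH 7.4 at OD600 ~10. Uptake was started with 14C-glucose at 5 mM final (GLUT1, GLUT4) or 14C-fructose at 10 mM final (GLUT5). It was quenched after 10 min with ice-cold 0.1 M KPi/0.1 M LiCl pH 5.5, filtered and counted by scintillation. Compound at 100 μM with 1% DMSO; DMSO control and phloretin 200 μM (GLUT1/4) or MSNBA 100 μM (GLUT5) as references. Triplicates.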

Assay [2] addresses T2, Solute carrier family 2, facilitated glucose transporter member 4 (Homo sapiens) (UniProt P14672).
T2 sequence (whole entry): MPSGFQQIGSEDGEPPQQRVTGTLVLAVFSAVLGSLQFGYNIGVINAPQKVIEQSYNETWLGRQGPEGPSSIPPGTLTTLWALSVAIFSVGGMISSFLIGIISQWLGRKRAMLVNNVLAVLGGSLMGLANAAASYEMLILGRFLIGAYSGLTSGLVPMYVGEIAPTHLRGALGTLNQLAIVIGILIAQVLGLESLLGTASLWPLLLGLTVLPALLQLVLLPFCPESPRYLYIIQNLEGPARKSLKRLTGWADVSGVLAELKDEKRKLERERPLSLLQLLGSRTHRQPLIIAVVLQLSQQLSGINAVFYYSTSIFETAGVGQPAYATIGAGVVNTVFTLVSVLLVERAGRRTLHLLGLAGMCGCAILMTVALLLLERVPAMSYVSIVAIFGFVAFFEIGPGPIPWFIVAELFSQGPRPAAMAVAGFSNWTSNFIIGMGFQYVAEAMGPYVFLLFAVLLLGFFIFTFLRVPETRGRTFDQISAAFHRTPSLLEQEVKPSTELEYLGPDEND
Kind of assay: Inhibition of transport activity of human GLUT4 expressed in hexose transporter deficient […] erg4 yeast cells assessed as reduction in transporter-mediated [14C]-hexose uptake into cells at 100 uM measured after 10 mins by scintillation counting method relative to control. Format: cell-based. In outline:
as §1

Another assay deals with CCRF-CEM. Kind of assay: Cytotoxicity against human CCRF-CEM cells assessed as reduction in cell viability measured after 48 hrs by Hoechst 33342/propidium iodide staining based imaging analysis. The class given is functional. In outline: (§2)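 Cells were seeded at 10,000 per well (HS-27 at 3,000) in 10% FBS RPMI (leukemic lines) or DMEM (MDA-MB-231, HS-27). Compound in DMSO (1% v/v final) at 0.5–100 µM for 48 h. Hoechst 33342 and PI were added 2 h before automated imaging; dead cells were co-stained. Quadruplicates. CC50 was taken by linear interpolation between the two concentrations nearest 50% death.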

Another assay has as its system K562. The assay can be described thus: Cytotoxicity against human K562 cells assessed as reduction in cell viability measured after 48 hrs by Hoechst 33342/propidium iodide staining based imaging analysis. Format: functional. In outline:
as §2

The next assay concerns KCL-22. The assay can be described thus: Cytotoxicity against human KCL-22 cells assessed as reduction in cell viability measured after 48 hrs by Hoechst 33342/propidium iodide staining based imaging analysis. Format: functional. In outline:
as §2

Assay [3] is described as follows: Selectivity index, ratio of CC50 for human HS27 cells to CC50 for human CCRF-CEM cells. In outline: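 Ratio of HS-27 CC50 to CCRF-CEM CC50. Both came from Hoechst/PI differential nuclear staining imaging after 48 h exposure to 0.5–100 µM, in quadruplicate, with 10,000 CEM or 3,000 HS-27 cells/well. Each CC50 was estimated by linear interpolation between the two concentrations nearest 50% cell death.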

Assay [4] deals with T3, Histone deacetylase 8 (Homo sapiens) (UniProt Q9BY41).
T3 sequence (whole entry): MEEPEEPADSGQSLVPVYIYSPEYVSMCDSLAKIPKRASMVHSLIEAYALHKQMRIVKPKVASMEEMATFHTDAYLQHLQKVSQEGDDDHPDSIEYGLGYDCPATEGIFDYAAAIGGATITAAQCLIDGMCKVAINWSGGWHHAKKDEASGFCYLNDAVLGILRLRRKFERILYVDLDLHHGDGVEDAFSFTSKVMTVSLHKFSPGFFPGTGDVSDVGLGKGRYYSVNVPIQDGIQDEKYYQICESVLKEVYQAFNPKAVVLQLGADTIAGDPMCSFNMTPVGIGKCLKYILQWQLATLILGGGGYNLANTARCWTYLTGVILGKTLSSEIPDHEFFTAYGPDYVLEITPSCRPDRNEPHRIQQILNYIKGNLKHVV
Kind of assay: Inhibition of recombinant human His6/SUMO-tagged HDAC8 expressed in Escherichia coli (BL21) DE3 pLysS assessed as residual activity at 50 uM using Boc-Lys(trifluoroacetyl)-AMC as substrate preincubated for 60 mins followed by substrate addition and measured after 60 mins by fluorescence assay relative to control. As to conditions: time 120.0 min. In outline:
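20 μM Boc-Lys(trifluoroacetyl)-AMC was then added for 60 min at 30 °C, the reaction stopped with 1.7 μM SATFMK and developed with 0.4 mg/ml trypsin, and AMC fluorescence read at Ex 350/Em 450 nm. Triplicates; percent relative activity.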

Structures are written as SMILES. The source made the active and inactive calls. No cut-off for these calls is given here. Where only a bound is given, the exact number is not on record here.

As usually defined, the inhibition is the change of the read-out against control, counted positive when it falls. As usually defined, the CC50 is the concentration giving 50% cytotoxicity. Consider `O=C(CN1C(=O)S/C(=C/c2ccco2)C1=O)Nc1ccc(Cl)c(Cl)c1`, for which the inhibition result in assay [1] is “inactive”. Besides, in assay [2], the inhibition was > 50%. In addition, the CC50 with CCRF-CEM came to 7.8 µM; in the assay with K562 it was 43.3 µM; with KCL-22 it was 72.2 µM. For the same compound, the Selectivity Index in assay [3] was > 12.8. For the same compound, the Activity in assay [4] was > 50%.

With `O=C(CN1C(=O)S/C(=C/c2ccco2)C1=O)Nc1nc2ccccc2s1`, in assay [1], the inhibition result is “inactive”. Moreover, the inhibition in assay [2] was > 50%. Besides, the CC50 in the assay on CCRF-CEM was 1.7 µM; in the assay on K562, 91.9 µM; in the assay with KCL-22, 15.3 µM. Also, the Selectivity Index in assay [3] is > 25.8. Moreover, the Activity in assay [4] is > 50%.

The values above are taken from ChEMBL document CHEMBL4765368, “Structure guided design and synthesis of furyl thiazolidinedione derivatives as inhibitors of GLUT 1 and GLUT 4, and evaluation of their anti-leukemic potential” (Eur J Med Chem, 2020).
